{"data": "Measured values of several laboratories", "target": "NT-3 growth factor receptor (NTRK3, Homo sapiens, UniProt Q16288)", "note": "Protocols differ between the studies behind these lines."}
{"SMILES": "C#Cc1n[nH]c2c(-c3cn(C(C)c4ccccn4)c(=O)[nH]c3=O)cc(F)cc12 (centres unmarked)", "assay": "enzyme activity, inhibitor", "conditions": "1 µM", "quantity": "inhibition", "value": "12.3%"}
{"SMILES": "Cn1cncc1[C@@](O)(COc1ccc(C#N)cc1-c1ccc(OC(F)(F)F)cc1)c1ccc(C#N)cc1", "assay": "cell-free assay, competition with immobilised ligand", "conditions": "1 µM", "quantity": "remaining binding", "value": "99%"}
{"SMILES": "COc1ncccc1-c1cnn2ccc(N3CCN(C(=O)OC(C)C)CC3)nc12", "assay": "binding, competition with immobilised ligand", "conditions": "1 µM", "quantity": "remaining binding", "value": "50%"}
{"SMILES": "Cc1nn(C)cc1-c1nc2c(N3CCN(Cc4ccc(Cl)cc4)CC3)c(Cl)cnc2[nH]1", "assay": "binding, competition with immobilised ligand", "conditions": "1 µM", "quantity": "remaining binding", "value": "57%"}
{"SMILES": "CC(C)(C)c1cc(C=C(C#N)C#N)cc(Br)c1O", "assay": "enzyme activity, inhibitor", "conditions": "0.5 µM", "quantity": "remaining activity", "value": "104%"}
{"SMILES": "Cn1cc(-c2cc(F)cc(N3CCn4c(cc5c4CCCC5)C3=O)c2CO)cc(Nc2ccc(N3CCN(C4COC4)CC3)cn2)c1=O", "assay": "enzyme activity, inhibitor", "conditions": "0.1 µM", "quantity": "inhibition", "value": "15%"}
{"SMILES": "N#CC1(c2ccccn2)CCN(Cc2cc(C(=O)O)c(=O)n3ccccc23)CC1", "assay": "cell-free assay, competition with immobilised ligand", "conditions": "1 µM", "quantity": "remaining binding", "value": "70%"}
{"SMILES": "Nc1ncc(-c2nc(N3CCOCC3)nc(N3CCOCC3)n2)c(C(F)F)n1", "assay": "cell-free assay, competition with immobilised ligand", "conditions": "10 µM", "quantity": "remaining binding", "value": "87%"}
{"SMILES": "O=c1[nH]c2ccccc2n1C1CCN(Cc2ccc(-c3[nH]c4cc5ncnc5cc4nc3-c3ccccc3)cc2)CC1", "assay": "cell-free assay", "conditions": "0.5 µM", "quantity": "remaining signal", "value": "116%"}
{"SMILES": "C#Cc1n[nH]c2c(-c3cn([C@@H](C)c4ccccc4)c(=O)[nH]c3=O)cc(F)cc12", "assay": "enzyme activity, inhibitor", "conditions": "0.1 µM", "quantity": "inhibition", "value": "11.4%"}
{"SMILES": "Cn1cc(-c2cccc(N3CCc4c(sc5c4CC(C)(C)C5)C3=O)c2CO)cc(Nc2ccncn2)c1=O", "assay": "enzyme activity, inhibitor", "conditions": "1 µM", "quantity": "inhibition", "value": "-8%"}
